Values after ≈ are worked out from the molar mass of the structure shown.
Columns and labels:
Blumeria hordei [1] = test: Antifungal activity against Blumeria graminis f. sp. hordei assessed as control of barley powdery mildew treated 1 day before inoculation; format: functional, organism-based
Summary of the method: (§1)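 One-day protective test on barley against powdery mildew: plants treated 1 day before inoculation, with Tween 20 solution alone as the untreated reference. Pots in randomized complete block design, three replicates per treatment, experiment run twice. Infected leaf area (%) scored; % control = 100[(A − B)/A], A = infection on Tween 20-sprayed leaves, B = infection on treated leaves; reported ± standard deviation.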

Podosphaera macularis [2] = test: Antifungal activity against Sphaerotheca humuli assessed as diseased fruits in strawberry powdery mildew at 4000 fold dilution (reference value: 62.2%); format: functional
Summary of the method: (§2)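 Commercial greenhouse trial on strawberry cv. Janghee. Plots were 4 m long, with data taken from the middle 3 m. Sprays applied by hand-held sprayer until runoff, three times at 1-week intervals. Before each spray, ripe fruits were harvested and total and diseased fruits counted. Percentage of diseased fruits given as the mean of three replicates; disease-control percentage calculated relative to untreated control.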

Podosphaera macularis [3] = test: Antifungal activity against Sphaerotheca humuli assessed as control of strawberry powdery mildew at 4000 fold dilution; format: functional; summary of the method: as §2
Blumeria hordei [4] = test: Antifungal activity against Blumeria graminis f. sp. hordei assessed as control of barley powdery mildew at 63 ug/mL treated 1 day before inoculation; format: functional; summary of the method: as §1
Blumeria hordei [5] = test: Antifungal activity against Blumeria graminis f. sp. hordei assessed as control of barley powdery mildew at 16 ug/mL treated 1 day before inoculation; format: functional
Summary of the method: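 Barley plants in pots treated with sample in Tween 20 solution and inoculated 1 day later (protective assay). Randomized complete block design, three replicates per treatment, experiment run twice. Infected leaf area (%) scored. % control = 100[(A−B)/A], where A is the infection area on leaves sprayed with Tween 20 solution alone; reported ± standard deviation.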

[6] = Blumeria hordei, read-out: IC50

IC50 (Blumeria hordei [1]; [6]) | SMILES | Activity (Blumeria hordei [4]) | other results
4.7 µg/mL (≈ 18.5 µM) | Cc1cc(O)c2c(c1)C(=O)c1cccc(O)c1C2=O [CHRYSOPHANOL] |  | 
20 µg/mL (≈ 92.5 µM) | CC(=O)c1c(C)cc2cccc(O)c2c1O [NEPODIN] |  | 
71.4 µg/mL (≈ 141 µM) | NC(=O)OC[C@H](O)[C@@H](O)[C@H](N)C(=O)N[C@H](C(=O)O)[C@H]1O[C@@H](n2cc(CO)c(=O)[nH]c2=O)[C@H](O)[C@@H]1O [POLYOXIN B] |  | 
 | CCCOC/C(=N\c1ccc(Cl)cc1C(F)(F)F)n1ccnc1 [TRIFLUMIZOLE] |  | Activity (Podosphaera macularis [2]): 7.2%; Activity (Podosphaera macularis [3]): 89%
28.3 µg/mL (≈ 20.4 µM) | CO[C@H]1C[C@H](O[C@H]2[C@@H](OC)C[C@H](O[C@H]3CC[C@@]4(C)C(=CC[C@]5(O)[C@@H]4C[C@@H](OC(=O)/C=C(\C)C(C)C)[C@@]4(C)[C@]5(O)CC[C@]4(O)C(C)=O)C3)O[C@@H]2C)O[C@@H](C)[C@H]1O[C@H]1C[C@H](OC)[C@H](O[C@H]2C[C@@H](OC)[C@@H](O[C@@H]3O[C@H](CO)[C@@H](O[C@@H]4O[C@H](CO)[C@@H](O)[C@H](O)[C@H]4O)[C@H](O)[C@H]3O)[C@H](C)O2)[C@@H](C)O1 [WILFOSIDE C1GG] | >77% | 
12.9 µg/mL (≈ 10.5 µM) | CO[C@H]1C[C@H](O[C@H]2[C@@H](OC)C[C@H](O[C@H]3CC[C@@]4(C)C(=CC[C@]5(O)[C@@H]4C[C@@H](OC(=O)/C=C(\C)C(C)C)[C@@]4(C)[C@]5(O)CC[C@]4(O)C(C)=O)C3)O[C@@H]2C)O[C@@H](C)[C@H]1O[C@H]1C[C@H](OC)[C@H](O[C@H]2C[C@@H](OC)[C@@H](O[C@@H]3O[C@H](CO)[C@@H](O)[C@H](O)[C@H]3O)[C@H](C)O2)[C@@H](C)O1 [WILFOSIDE C1G] | >77% | Activity (Blumeria hordei [5]): 78%
 | CO[C@H]1C[C@H](O[C@H]2[C@@H](OC)C[C@H](O[C@H]3CC[C@@]4(C)C(=CC[C@]5(O)[C@@H]4C[C@@H](OC(=O)/C=C/c4ccccc4)[C@@]4(C)[C@]5(O)CC[C@]4(O)C(C)=O)C3)O[C@@H]2C)O[C@@H](C)[C@H]1O[C@H]1C[C@H](OC)[C@H](O[C@H]2C[C@@H](OC)[C@@H](O[C@@H]3O[C@H](CO)[C@@H](O[C@@H]4O[C@H](CO)[C@@H](O)[C@H](O)[C@H]4O)[C@H](O)[C@H]3O)[C@H](C)O2)[C@@H](C)O1 [WILFOSIDE K1GG] |  | IC50 (Blumeria hordei [1]): Not Active
 | CO[C@H]1C[C@H](O[C@H]2[C@@H](OC)C[C@H](O[C@H]3CC[C@@]4(C)C(=CC[C@]5(O)[C@@H]4C[C@@H](OC(=O)/C=C/c4ccccc4)[C@@]4(C)[C@]5(O)CC[C@]4(O)C(C)=O)C3)O[C@@H]2C)O[C@@H](C)[C@H]1O[C@H]1C[C@H](OC)[C@H](O[C@H]2C[C@@H](OC)[C@@H](O)[C@H](C)O2)[C@@H](C)O1 [WILFOSIDE K1N] |  | IC50 (Blumeria hordei [1]): Not Active

SMILES | IC50 (Blumeria hordei [1]; [6]) | Activity (Blumeria hordei [4]) | other results
CO[C@H]1C[C@H](O[C@H]2[C@@H](OC)C[C@H](O[C@H]3CC[C@@]4(C)C(=CC[C@]5(O)[C@@H]4C[C@@H](OC(=O)/C=C(\C)C(C)C)[C@@]4(C)[C@]5(O)CC[C@]4(O)C(C)=O)C3)O[C@@H]2C)O[C@@H](C)[C@H]1O[C@H]1C[C@H](OC)[C@H](O[C@H]2C[C@@H](OC)[C@@H](O)[C@H](C)O2)[C@@H](C)O1 [WILFOSIDE C1N] | 3.24 µg/mL (≈ 3.04 µM) | >77% | Activity (Blumeria hordei [5]): 95%

Source: ChEMBL document CHEMBL3044585, “Potent in vivo antifungal activity against powdery mildews of pregnane glycosides from the roots of Cynanchum wilfordii” (J Agric Food Chem, 2011)
